bCat nuc transl: modulators of beta-catenin nuclear translocation | HeLa beta-catenin nuclear translocation, immunofluorescence imaging | nuclear translocation activity, % at 5 µM | 0.3% of 190,000 active;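 active = nuclear translocation activity above 50% at 5 µM, with a well cell count of 50 or more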;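 note: per-cell ratio of nuclear to cytoplasmic median beta-catenin stain intensity; plate controls were DMSO negative control for no effect and GSK-3 inhibitor IX positive control for full effect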
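Assay system: human HeLa cells, native beta-catenin; doses: 5 µM primary, 0.02–20 µM confirmation; incubation: compound treatment 24 h, 37°C, 5% CO2; technique: fluorescence imaging of beta-catenin antibody stain plus DAPI; measure: % activation, nuclear-to-cytoplasmic median beta-catenin signal ratio per cell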
MT stabilize HCS: microtubule stabilization, imaging screen; HeLa tubulin immunostaining HCS, 24 h; share of cells brighter than vehicle mean+2SD; % tubulin-high responders, % at 10 µM; 0.83% of 200,000 active;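 active = plate Z-score above 3 for both tubulin-high and condensed-nucleus cell shares, with cell loss under 80%, at 10 µM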;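 note: anti alpha tubulin signal scored within the nucleus-defined area of each cell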
Dynein cargo inh: blocks dynein driven cargo transport along microtubules; 3617.4 mouse cells, GR-EGFP nuclear translocation imaging; test concentration mostly 20 µM; stimulated with dexamethasone, 1 µM; active compounds read low; 0.47% of 220,000 active; z-score, hits read low;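 active = plate z-score of nuclear minus cytoplasmic receptor signal below a set negative limit, without overly bright fluorescence or cell loss, cut at about -3.5 in these data, passing the limit was not always enough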;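 note: z-score of nuclear minus cytoplasmic ring GR-EGFP intensity difference per well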
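Also added: dexamethasone, 1.0 µM final. Medium: tet-free, stripped-serum medium. Detection: fixed, Hoechst-stained cells imaged at 10x for EGFP. Read-out: nuclear-to-cytoplasmic GR-EGFP distribution per well. Times: induction 48 h, compound 1 h, agonist 30 min.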
L major viab: Leishmania major promastigote growth inhibition | Leishmania major promastigotes, resazurin fluorescence viability | inhibition, % at 10 µM | 9% of 200,000 active; in the data active = inhibition above about 50%;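 note: promastigotes grown with compound for 44 hours at 28 °C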
HSV augment: HSV replication enhancement | HSV replication augmentation in cells, fold increase | maximum fold increase | 0.005% of 220,000 active | AID 1956; in the data active = maximum fold increase above about 1.5; tested in PC3 cells
Starred values were filed as active, the others as inactive; i = inactive; x = no result given. In the library only some 8.9% were active in any assay of this set; here they are far more common.

SMILES	bCat nuc transl	MT stabilize HCS	Dynein cargo inh	L major viab	HSV augment
CCCC(c1nnnn1CC1CCCO1)N1CCN(c2nc3ccccc3s2)CC1 (stereo not given)	2	4	2.5	94*	i
CCOc1ccc(NC(=O)C2CC(C)=C(C)CC2C(=O)O)cc1 (stereo not given)	-2	2	0.8	81*	i
COc1ccc(C(=O)c2ccc(OC)c(OC)c2)cc1OC	x	4	-0.33	5	i
CCOc1ccc(-n2c(-c3ccc(OC)cc3)c[n+]3c2CCCCC3)cc1	2	3	-0.48	100*	i
COc1ccc(Cl)cc1N1CC(C(=O)Nc2nccs2)CC1=O (stereo not given)	3	10	-0.55	-7	i
CC1=NN(C(N)=S)C(=O)C1N=Nc1ccc(C)cc1C (stereo not given)	x	4	-0.64	60*	x
CCOC(=O)N/N=C\c1ccc([N+](=O)[O-])s1	0	1	-1.3	39	i
Cc1cc(C)cc(OCC(O)CN2CCN(Cc3ccc4c(c3)OCO4)CC2)c1 (stereo not given)	2	3	-0.32	90*	i
C=CCn1c(SCc2ccc(C#N)cc2)nnc1-c1ccccc1	-1	5	0.6	-2	i
CCCCC(c1nnnn1CC1CCCO1)N1CCN(c2ccccc2)CC1 (stereo not given)	0	2	-1.3	-2	i
CCCS(=O)(=O)N1CCC(C(=O)NC2CCC(C)CC2)CC1 (stereo not given)	-1	3	-0.47	-4	i
N#Cc1cc(-c2ccccc2)cn(Cc2c(Cl)cccc2Cl)c1=O	0	2	x	-9	i
O=C1C(=Nc2cccc(Cl)c2)CC(c2ccc(Cl)cc2)N1c1cccc(Cl)c1 (stereo not given)	-1	x	0.7	x	i
COc1ccc(/C=C/C(=O)c2ccccc2O)cc1	x	3	-0.9	3	i
COCCN=C1Sc2nc3ccc(C)cc3cc2CN1Cc1ccco1	-2	2	-0.2	60*	i
O=C(NC1CCCc2ccccc21)C1CCN(S(=O)(=O)c2ccccc2)CC1 (stereo not given)	0	2	1.3	1	x
O=C(/C=C/c1ccc([N+](=O)[O-])cc1)c1cccnc1	-1	5	-1.1	95*	i
O=C(c1cc(-c2ccccc2O)on1)N1CCc2ccccc2C1	0	2	0.41	-8	i
CSCCC(NC(=O)c1ccoc1C)C(=O)O (stereo not given)	3	3	-1.5	65*	i
Cc1cccc(NC(=S)NC2CC3CCCC(C2)N3CC(C)C)c1C (stereo not given)	2	5	1.4	89*	i
Oc1ccc(/C=N/Nc2cc(N3CCCC3)nc(N3CCCC3)n2)cc1	0	2	0.36	13	i
CC(=O)N1CCN(c2ccc(NC(=O)c3ccc(C(C)(C)C)cc3)cc2)CC1	-1	2	-0.36	97*	i
Cc1ccc2c(c1)N(CC(=O)NC1CCC(C)CC1)C(=O)CO2 (stereo not given)	4	4	-0.57	-3	i
O=C(Nc1ccc(S(=O)(=O)N2CCCCC2)cc1)c1ccncc1	2	4	0.11	7	i
Cn1c(N)c(S(=O)(=O)c2ccc(Br)cc2)c2nc3ccccc3nc21	8	3	1.9	75*	i
SMILES	bCat nuc transl	MT stabilize HCS	Dynein cargo inh	L major viab	HSV augment
CC(=O)Nc1ccc(C(O)(C(F)(F)F)C(F)(F)F)cc1	0	1	-0.51	-5	i
CCOc1ccc(C(=O)Nc2ccc(-c3cc4ccccc4oc3=O)c(C)c2)cc1[N+](=O)[O-]	-1	6	-0.55	56*	i
C=C(C)CNC(=S)N/N=C1\CCCCc2ccccc21	2	3	0.16	99*	i
C=CCn1c(SCc2ccc3c(c2)OCO3)nc2scc(-c3ccco3)c2c1=O	0	3	-0.6	8	i
CCCC(Oc1ccc(Br)cc1)c1nc2c3cc(OC)c(OC)cc3nc(=S)n2[nH]1 (stereo not given)	0	4	-0.22	97*	i
Oc1ccccc1/C=N/Nc1ncc(Br)cn1	2	2	-0.86	26	i
O=c1[nH]c(-c2ccccn2)nc2sc(-c3ccccc3)cc12	37	3	0.64	100*	i

Source: PubChem BioAssay (several laboratories)
